RGS4 act – RGS4 potentiation or activation; HEK293 M3R/inducible RGS4, carbachol calcium flux Fluo4; stronger effect = lower value; B-score at 10 µM; 0.92% of 310,000 active; AID 463111;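 active = B-score of the integrated calcium signal more than 4 SD below the library mean, with starting fluorescence not abnormally high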;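 note: negative B-score means reduced calcium response which marks RGS4 activation or potentiation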
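test system = HEK293 cells with stable M3R and inducible RGS4 | schedule = recording 10 s baseline at 1 Hz, 100 s post-agonist | technique = Fluo4-AM (2 µM) calcium-flux fluorescence, kinetic read | measure = Agonist-evoked peak-minus-minimum fluorescence over baseline, integrated ratio, B score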
RGS4 block – human RGS4 inhibition; HEK293 M3R/RGS4 inducible, Fluo-4 calcium flux; stronger effect = higher value; triggered by carbachol at its EC20; 0.45% of 310,000 active; B-score at 10 µM;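 active = B-score, a plate-corrected calcium signal, over three deviations above library mean, with baseline fluorescence within five deviations of library mean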;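 note: RGS4 expression induced by doxycycline in cells with stable M3 receptor; B-score is computed from the integrated fluorescence ratio over baseline after carbachol; higher B-score means a larger calcium signal and so more RGS4 inhibition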
Target sequence (P49798 whole entry, looked up): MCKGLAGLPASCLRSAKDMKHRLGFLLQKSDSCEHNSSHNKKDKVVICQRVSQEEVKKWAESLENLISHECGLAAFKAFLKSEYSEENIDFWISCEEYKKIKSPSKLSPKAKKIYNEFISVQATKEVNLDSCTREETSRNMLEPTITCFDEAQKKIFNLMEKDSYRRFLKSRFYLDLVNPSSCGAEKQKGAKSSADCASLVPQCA
MrgX1 ag – human MrgX1 receptor agonism, primary screen. Q96LB2. MrgX1-HEK293 cells, Fluo-4 calcium fluorescence, agonist mode; stronger effect = higher value. B-score at 10 µM. 0.44% of 310,000 active. AID 588627;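 active = calcium response B-score plate-corrected fluorescence ratio at least 3 library SD, with starting fluorescence B-score inside 5 SD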
Target sequence (Q96LB2 whole entry, looked up): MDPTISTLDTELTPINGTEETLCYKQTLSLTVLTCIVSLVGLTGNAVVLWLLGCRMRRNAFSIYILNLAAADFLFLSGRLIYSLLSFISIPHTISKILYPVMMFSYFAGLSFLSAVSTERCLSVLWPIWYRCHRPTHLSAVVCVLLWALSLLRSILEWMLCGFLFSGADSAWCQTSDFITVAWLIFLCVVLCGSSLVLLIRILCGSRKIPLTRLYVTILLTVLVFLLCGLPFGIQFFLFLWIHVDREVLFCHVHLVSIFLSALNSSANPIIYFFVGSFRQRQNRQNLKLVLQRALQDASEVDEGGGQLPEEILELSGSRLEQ
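Assay system: stable human MrgX1 HEK293 cell line. Quantity: 15,000 cells per well. Schedule: cells plated overnight, dye loaded 0.5 h 37 °C, 0.5 h room temperature. Detection: Fluo-4 NW calcium-flux fluorescence, kinetic read. Read-out basis: peak-minus-minimum fluorescence over baseline, converted to B scores. Control set: positive and negative control wells on each plate.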
MrgX1 PAM – human MrgX1 positive allosteric modulation, primary screen | Q96LB2 | MrgX1-HEK293, Fluo-4 calcium flux, FDSS; stronger effect = higher value | B-score at 10 µM | 0.63% of 310,000 active;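 active = plate-corrected calcium response at least 3 library SD above typical, normal starting fluorescence, not activating the receptor alone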;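 note: compound read alongside a low EC10 to EC30 dose of BAM8-22 agonist; peak minus trough fluorescence over baseline measured at the second addition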
MrgX1 antag – blocks BAM8-22 activation of human MrgX1 receptor | Q96LB2 | MRGX1-HEK293 calcium flux, Fluo-4, BAM8-22 antagonism; stronger effect = lower value | B-score at 10 µM | 1.3% of 310,000 active | AID 588676;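 active = calcium-response B-score plate-corrected more than 3 library SD below zero, starting fluorescence within 5 deviations, no agonist response on first addition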;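 note: peak minus trough fluorescence over baseline after final BAM8-22 challenge near maximal dose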
MrgX1 PAM conf – human MrgX1 positive allosteric modulation, re-confirmation; 13% of 1,200 active; activation (ratio percentage), % at 10 µM; AID 602413; MrgX1-HEK293, Fluo-4 calcium fluorescence, FDSS; shares compounds with MrgX1 PAM;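 active = ratio at least 3 SD above the weak peptide control, stable starting fluorescence, no direct agonism earlier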;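 note: compound followed by low BAM8-22 agonist challenge near EC20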
HEK293 Ca flux – counter-screen for MrgX1 antagonists: effect in parental HEK293 cells | 2% of 4,000 active | shares compounds with MrgX1 antag | AID 624111 | fluorescence ratio F(max-min)/F0 at 10 µM | Fluo-4 calcium fluorescence, FDSS;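 active = duplicate-averaged calcium fluorescence ratio at least three times the standard deviation of buffer wells, a nonspecific response in parental cells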
HEK293 Ca counter – MrgX1 allosteric activator counter-screen hit in parental HEK293 cells; shares compounds with MrgX1 antag; parental HEK293 calcium flux, Fluo-4 fluorescence ratio; stronger effect = higher value; fluorescence ratio F(max-min)/F0 at 10 µM; 0.4% of 4,000 active; AID 624114;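 active = calcium fluorescence ratio, averaged over duplicates, at least 3 SD of the buffer-well ratio, meaning a nonspecific response in receptor-free cells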;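 note: untransfected parental HEK293 lacking MrgX1 used as counterscreen for MrgX1 allosteric activators; fluorescence change taken during the second addition on a kinetic imager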
HEK293 Ca cntr2 – counter-screen for MrgX1 activators: effect in parental HEK293 cells; 8.7% of 4,000 active; shares compounds with MrgX1 antag; Fluo-4 calcium fluorescence (FDSS); stronger effect = higher value; fluorescence ratio F(max-min)/F0 at 10 µM;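 active = calcium fluorescence ratio at least three times the spread of buffer wells, meaning a non-specific response in parental cells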
Starred values were filed as active, the others as inactive; i = inactive; . = no result shown. In the library only some 3.5% were active in any assay of this set; here they are far more common.

SMILES	RGS4 act	RGS4 block	MrgX1 ag	MrgX1 PAM	MrgX1 antag	MrgX1 PAM conf	HEK293 Ca flux	HEK293 Ca counter	HEK293 Ca cntr2
O=C(CCc1nc(-c2ccccc2)c(-c2ccccc2)o1)OCc1ccc(Br)cc1	i	i	i	20*	i	i	i	i	i
CC1=C(CC(=O)NCC(=O)NCC(=O)O)c2cc(F)ccc2/C1=C/c1ccc(S(C)=O)cc1 (stereo unspecified)	i	i	i	i	i	.	.	.	.
Cc1ccccc1NC(=O)C12CC3CCC1(C)C3(C)CO2 (stereo unspecified)	i	i	i	6.9*	i	i	i	i	i
COc1ccc(N2C(=O)C3CCCN3C2=O)cc1 (stereo unspecified)	i	i	i	10*	i	i	i	i	i
CC(=Nc1ccc(O)cc1)c1sc2ccccc2c1O	i	i	i	39*	i	i	i	i	i
O=C(Cn1cc2c(n1)CCCCC2)Nc1ccccc1Cl	i	i	i	8*	i	i	i	i	i
CNc1nc(Sc2ccc(C)cc2)cc(C(F)(F)F)n1	i	i	i	15*	i	16%*	i	i	i
Cc1ccc(C2c3c(-c4ccccc4O)n[nH]c3C(=O)N2Cc2ccncc2)cc1 (stereo unspecified)	i	i	i	i	i	.	.	.	.
CN(C)S(=O)(=O)Oc1cccc(C(=O)Nc2ccc(Cl)cc2)c1	i	i	i	7.7*	i	i	i	i	i
CC(=O)Nc1ccc(-c2cc(NC(C)=O)n(-c3ccccc3)n2)cc1	i	i	i	i	i	.	.	.	.
CC(Cc1cccs1)NC(=O)Nc1cccc(Cl)c1 (stereo unspecified)	i	i	i	i	i	.	.	.	.
CCc1cccc(CC)c1NC(=S)Nc1cccc(Cl)c1Cl	i	i	i	25*	i	i	i	i	i
CC(=O)Cc1nsc(NC(=O)c2ccc(-c3cc(Cl)ccc3Cl)o2)n1	i	i	i	40*	i	32%*	i	i	i
O=C(Nc1ccccc1)/C(=C/c1ccccc1)c1ccccc1	i	i	i	i	i	.	.	.	.
COc1cc(C2C(C#N)=C(N)Oc3cc(O)ccc32)cc(OC)c1OC (stereo unspecified)	i	i	i	i	i	.	.	.	.
COC(=O)C(Cc1ccc(O)cc1)NC(=O)C(CC(=O)OC(C)(C)C)NC(=O)OC(C)(C)C (stereo unspecified)	i	i	i	i	i	.	.	.	.
CSCCC(NC(=O)c1ccccc1Cl)C(=O)NC1CCN(Cc2ccccc2)CC1 (stereo unspecified)	i	i	i	i	i	.	.	.	.
COc1ccc(N2CCOCC2)c(NC(=O)COc2cccc(C)c2C)c1	i	i	i	12*	i	i	i	i	i
CCc1ccc(N2C(=O)CC(Cn3nc(C)cc3C)C2=O)cc1 (stereo unspecified)	i	i	i	i	i	.	.	.	.
O=C(Cn1cc2c(n1)CCCC2)Nc1ccccc1Br	i	i	i	22*	i	i	i	i	i
Cc1cccc(OCC(=O)Nc2ccccc2N2CCCCC2)c1C	i	i	i	i	i	.	.	.	.
CC12COC3(C(=O)Nc4ccc(Cl)cc4)CC1CCC32C (stereo unspecified)	i	i	i	31*	i	8.2%*	i	i	i
O=C(COc1ccc(F)cc1)N(Cc1ccco1)C1CCS(=O)(=O)C1 (stereo unspecified)	i	i	i	i	i	.	.	.	.
Cc1onc(-c2ccccc2)c1C(=O)NNC(=O)c1ccccc1O	i	i	i	i	i	.	.	.	.
CCC(C(=O)NCc1ccc(F)cc1)N(Cc1cccs1)C(=O)c1snc(C(N)=O)c1N (stereo unspecified)	i	i	i	i	i	.	.	.	.
SMILES	RGS4 act	RGS4 block	MrgX1 ag	MrgX1 PAM	MrgX1 antag	MrgX1 PAM conf	HEK293 Ca flux	HEK293 Ca counter	HEK293 Ca cntr2
COC(=O)Cc1[nH]n(-c2nc3ccccc3s2)c(=O)c1C(C)=Nc1ccc(Cl)cc1	i	i	i	12*	i	i	i	i	i
COc1cc(NC(=O)Cc2ccccc2)ccc1NC(=O)c1ccccc1	i	i	i	i	i	.	.	.	.
CC(C)n1c(CN(C)Cc2ccccc2)nc2c1c(=O)n(C)c(=O)n2C	i	i	i	7.8*	i	13%*	i	i	i
Cc1ccc(NC2(C#N)C(=O)Nc3ccccc32)cc1C (stereo unspecified)	i	i	i	9*	i	i	i	i	47*
CN1CC=C2C(C#N)=C(N)C(C#N)(C#N)[C@H](c3ccoc3)[C@H]2C1	i	i	i	i	i	.	.	.	.
CCOC(=O)c1c(-c2ccc(C)s2)csc1N	i	i	i	9.1*	i	i	i	i	i
O=C(Nc1nnc(-c2ccccc2Cl)o1)c1ccc(S(=O)(=O)N2CCCCCC2)cc1	i	i	i	8.6*	i	i	i	i	i
O=C(c1cc(COc2ccc(F)cc2Cl)on1)N1CCC(c2ccncc2)CC1	i	i	i	i	i	.	.	.	.
Cc1ccc(NC(=O)c2nc[nH]c2C(=O)N2CCC(C)CC2)cc1	i	i	i	9.1*	i	i	i	i	i
O=S(=O)(NC1CCCCC1N1CCN(c2ccc(F)cc2)CC1)c1ccccc1 (stereo unspecified)	i	i	i	i	i	.	.	.	.
CN1CCCN(c2ncnc3scc(-c4ccc(F)cc4)c23)CC1	i	i	i	i	i	.	.	.	.
COc1cccc(C(=O)NCC2(c3ccccc3)CCCC2)c1	i	i	i	i	i	.	.	.	.
CC(C)(C)c1csc(SCC(=O)Nc2ccc(Cl)cn2)n1	i	i	i	19*	i	5.1%*	i	i	i
CC(C)(C)c1ccc(O)c(/C=N\O)c1	i	i	i	38*	i	i	i	i	i
CC1CC1C(=O)OCC(=O)Nc1ccccc1Oc1ccccc1 (stereo unspecified)	i	i	i	12*	i	i	i	i	i

Screening data deposited in PubChem by Johns Hopkins Ion Channel Center.
